ABCB1 block = inhibitors of human ABCB1 transporter, ABCG2 counter-screen. P08183. CCRF-Adr cells, JC-1 efflux, flow cytometry. inhibition, % at 6.6 µM. 0.067% of 190,000 active. AID 1326; in the data active = inhibition above about 40%;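 note: 0% = vehicle and 100% = reference inhibitor; higher value means more JC-1 retained so stronger ABCB1 efflux block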
Target sequence (P08183 whole entry, looked up): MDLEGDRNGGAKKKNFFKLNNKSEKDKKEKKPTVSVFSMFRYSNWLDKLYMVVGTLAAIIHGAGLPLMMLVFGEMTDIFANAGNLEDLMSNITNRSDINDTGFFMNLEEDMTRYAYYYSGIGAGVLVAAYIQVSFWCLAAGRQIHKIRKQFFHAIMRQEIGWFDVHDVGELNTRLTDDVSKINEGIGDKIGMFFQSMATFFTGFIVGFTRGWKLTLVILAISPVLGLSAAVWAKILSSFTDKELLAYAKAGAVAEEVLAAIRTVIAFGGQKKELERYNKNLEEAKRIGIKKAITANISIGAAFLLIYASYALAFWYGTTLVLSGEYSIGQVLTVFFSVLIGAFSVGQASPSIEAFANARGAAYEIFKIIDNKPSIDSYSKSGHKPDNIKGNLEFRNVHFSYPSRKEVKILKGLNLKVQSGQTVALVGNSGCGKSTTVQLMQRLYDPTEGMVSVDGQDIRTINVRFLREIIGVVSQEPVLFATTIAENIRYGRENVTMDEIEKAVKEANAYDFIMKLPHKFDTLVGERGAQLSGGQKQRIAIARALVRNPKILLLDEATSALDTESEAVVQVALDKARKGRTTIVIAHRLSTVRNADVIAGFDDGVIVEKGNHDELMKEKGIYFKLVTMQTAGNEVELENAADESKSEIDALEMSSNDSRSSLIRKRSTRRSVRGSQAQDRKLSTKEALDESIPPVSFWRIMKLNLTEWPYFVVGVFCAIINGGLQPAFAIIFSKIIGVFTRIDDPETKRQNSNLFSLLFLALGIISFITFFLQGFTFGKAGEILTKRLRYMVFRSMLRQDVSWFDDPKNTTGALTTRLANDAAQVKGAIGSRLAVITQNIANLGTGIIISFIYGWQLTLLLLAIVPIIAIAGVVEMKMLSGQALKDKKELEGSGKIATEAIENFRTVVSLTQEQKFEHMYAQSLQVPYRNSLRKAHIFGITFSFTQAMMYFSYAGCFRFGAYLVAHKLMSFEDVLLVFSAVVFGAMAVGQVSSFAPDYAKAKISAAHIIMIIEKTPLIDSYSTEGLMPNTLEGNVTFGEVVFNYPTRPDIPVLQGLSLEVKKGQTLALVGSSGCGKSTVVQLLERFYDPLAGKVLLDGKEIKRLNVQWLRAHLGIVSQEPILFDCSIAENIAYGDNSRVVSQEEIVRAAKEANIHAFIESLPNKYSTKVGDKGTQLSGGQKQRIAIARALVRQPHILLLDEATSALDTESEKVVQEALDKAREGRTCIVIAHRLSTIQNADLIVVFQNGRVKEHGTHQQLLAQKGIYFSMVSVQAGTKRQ
ABCG2 block = blocks JC-1 efflux by human ABCG2 transporter | inhibition, % at 6.6 µM | 0.1% of 190,000 active | IgMXP3 cells, flow cytometry | Q9UNQ0;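 active = inhibition above 80%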;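 note: 0% = DMSO and 100% = nicardipine control wells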
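Measure – % inhibition of efflux relative to nicardipine and DMSO · Test system – ABCG2 IgMXP3 and barcoded ABCB1 CCRF-Adr cell mix · Control set – nicardipine as high control, DMSO as low control · Compound – one concentration, 6.6 µM final · Signal – flow cytometry of retained JC-1 fluorescence · Timing – 10 min exposure at 25 °C with rotation, no wash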
WT yeast gro inh = growth inhibition of WT yeast, mitochondrial fusion screen | mitochondrial fusion phenotypic screen, WT strain | inhibition, % at 10 µM | 2.1% of 190,000 active | AID 1362; in the data active = inhibition above about 58%; tested in S. cerevisiae
MEKK2mut PB1 HTS = signal of MEK5 binding to mutant human MEKK2 PB1 domain; 0.35% of 290,000 active; AID 1530; percent response, % at 10 µM; bead flow cytometry, Alexa488-MEK5 binding to MEKK2 mutant; in the data active = percent response above about 24%, passing the limit was not always enough
MEKK3 PB1 HTS = MEKK3-MEK5 PB1 interaction, increase or decrease; 1.4% of 290,000 active; Q99759; AID 1529; binding response (% of control), % at 10 µM; bead-based flow cytometry, Alexa488-MEK5 binding to MEKK3; actives lie on both sides; 0 = blocked by unlabeled MEK5, 100 = vehicle;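 active = binding response more than 3 SD above or below the average of its plate-row segment, actives on both sides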;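 note: Alexa488 bead fluorescence after subtracting the streptavidin-only scavenger bead signal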
MEKK2 WT-MEK5 = raises or lowers MEK5 binding to wildtype human MEKK2 PB1 domain; Q9Y2U5; bead flow cytometry, Alexa488-MEK5 binding to MEKK2 WT; actives lie on both sides; binding response (% of control), % at 10 µM; 1.1% of 290,000 active; in the data active = binding response below about 67% or above about 130%
MEKK2wt confirm = raises or lowers MEK5 binding to wildtype human MEKK2, retest; shares compounds with MEKK3 PB1 HTS; bead flow cytometry, Alexa488-MEK5 binding to MEKK2 WT; actives lie on both sides; binding response (% of control), % at 10 µM; 2.4% of 5,900 active; AID 1892; in the data active = binding response below about 16% or above about 210%; inactive = in between
MEKK2mut-MEK5 = signal of MEK5 binding to mutant human MEKK2, retest; bead flow cytometry, Alexa488-MEK5 binding to MEKK2 mutant; 2% of 5,900 active; shares compounds with MEKK3 PB1 HTS; AID 1893; percent response, % at 10 µM; in the data active = percent response mostly above about 71%, no sharp cut-off; inactive = mostly below about 38%;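 note: higher means compound restores mutant binding toward wildtype level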
MEKK3-MEK5 inh = MEKK3-MEK5 PB1 inhibition, single concentration confirmation; shares compounds with MEKK3 PB1 HTS; bead flow cytometry, Alexa488-MEK5 binding to MEKK3; stronger effect = lower value; binding response (% of control), % at 10 µM; 1.8% of 5,900 active; AID 1894;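 active = binding response below 72% of control, or above a set upper limit, though filed actives all read lower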;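 note: 100% = DMSO only wells and 0% = binding blocked by excess unlabeled MEK5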
Starred values were filed as active, the others as inactive; nt = no result shown; ! = a repeat was not active; [ ] = remark or other dose. Hits are enriched below; roughly 3.5% of the tested compounds scored in any of these assays.

SMILES	ABCB1 block	ABCG2 block	WT yeast gro inh	MEKK2mut PB1 HTS	MEKK3 PB1 HTS	MEKK2 WT-MEK5	MEKK2wt confirm	MEKK2mut-MEK5	MEKK3-MEK5 inh
CN(CCC#N)C(=O)CC1(Cc2ccccc2)CCOC(C)(C)C1 (stereo not drawn)	nt	nt	nt	4	101	103	nt	nt	nt
COc1ccc(C(CCN2CCCC(C)C2)c2c(OC)cc(OC)c3c2OC(=O)CC3c2cc(OC)c(OC)c(OC)c2)cc1 (stereo not drawn)	nt	nt	nt	14	114	145*	130	35	106
O=C(O)c1cc(N/N=C/c2ccc(OCc3ccccc3)cc2)ccc1Cl	-1	0	-2	134*	112	186*	99	1	102
CCS(=O)(=O)c1nc(S(=O)(=O)c2ccc(Cl)cc2)c(N2CCC(O)CC2)s1	nt	nt	nt	0	102	99	nt	nt	nt
Cc1ccccc1OCc1nnc(SCC(=O)N2CCc3ccccc32)n1C	0	1	-12	-3	2.0*[inhibitor]	2.0*[inhibitor]	100	-1	102
COc1ccc(C2/C=C\CN(S(=O)(=O)c3ccc(C)cc3)CC(=O)N2Cc2ccc(F)cc2)cc1 (stereo not drawn)	nt	nt	nt	2	129*	158*	102	1	100
C=C1CCC[C@]2(C)C[C@H]3OC(=O)C(CN[C@@H](C)c4ccccc4)[C@H]3CC12 (stereo partly drawn)	nt	nt	nt	3	96	106	nt	nt	nt
O=C(OCCC1Oc2cccnc2NC1=O)c1ccc([N+](=O)[O-])cc1 (stereo not drawn)	0	2	-11	-9	74*[inhibitor]	75	100	-1	99
Cc1cccc(C)c1NC(=O)C1(N(Cc2ccco2)C(=O)Cn2nnnc2N)CCCCC1	0	8	12	0	108	102	nt	nt	nt
Cc1ccc(S(=O)(=O)Nc2ccc(-c3nc4ccc(C)cc4s3)cc2)cc1	0	-5	-4	0	151*	107	106	3	105
COc1cc(C2C=C(C34CC5CC(CC(C5)C3)C4)NC(=S)N2)cc(OC)c1OC (stereo not drawn)	0	22	7	-1	98	94	nt	nt	nt
CNc1nc(Cl)c(SC)c(NCc2cccc(OC)c2)n1	nt	nt	nt	5	103	105	nt	nt	nt
CCN(CC)c1cc(C)c(C#N)c2nc3ccccc3n12	nt	nt	nt	2	88	93	nt	nt	nt
CCN1C(c2ccccc2)=C(c2ccccc2)S/C1=C\C=C1/SC(=S)N(C)C1=O	nt	nt	nt	-22	33*[inhibitor]	-8.0*	46	-44	70*
O=C(/C=C/c1c[nH]c2ccccc12)c1ccccc1	1	15	21	0	136*	103	106	0	106
O=c1[nH]c(=S)[nH]c2c1C(c1cc([N+](=O)[O-])c(N3CCOCC3)cc1N1CCOCC1)O2 (stereo not drawn)	2	11	-6	5	142*	125	96	-2	99
CC1(C(=O)NC2CCCCCCC2)CCC(=O)N1Cc1cccs1 (stereo not drawn)	1	2	-2	13	102	105	nt	nt	nt
O=C(CN1CCCc2ccccc21)N/N=C/c1ccccc1O	0	0	9	2	128*	101	100	0	102
COc1cc(OC)c(C2N(c3ccc(Cl)c(Cl)c3)C(=O)C3CCCN32)cc1OC (stereo not drawn)	1	17	15	1	99	101	nt	nt	nt
CCN1/C(=C/c2cccc[n+]2C)Sc2ccc(OC)cc21	nt	nt	nt	9	103	107	nt	nt	nt
CCOC(=O)c1sc2nc(CSc3ccccc3)nc(N3CCCN(C)CC3)c2c1C	12	11	93*	1	130*	134	158	21	104
O=c1c2cc(N3CCOCC3)ccc2[nH]c(=S)n1CCCN1CCCCCC1	1	5	-2	13	101	148*	125	10	99
O=C(N/N=C/c1c[nH]c2ccccc12)c1cc(-c2ccc3ccccc3c2)n[nH]1	0	-2	-5	15	112	138*	104	-5	102
Cc1cc2ccccc2n1CCNC(=O)c1ccccc1	0	2	9	-33	66*[inhibitor]	75	30	-32	59*
COc1ccc(N2CCN(C(=O)c3ccc(CS(=O)Cc4ccc(Cl)cc4)o3)CC2)cc1 (stereo not drawn)	nt	nt	nt	2	100	103	nt	nt	nt
SMILES	ABCB1 block	ABCG2 block	WT yeast gro inh	MEKK2mut PB1 HTS	MEKK3 PB1 HTS	MEKK2 WT-MEK5	MEKK2wt confirm	MEKK2mut-MEK5	MEKK3-MEK5 inh
COc1ccc(Nc2ccc(N3C(=O)CCCC3=O)cc2[N+](=O)[O-])c(OC)c1	1	8	2	-2	108	99	nt	nt	nt
C=CCNC(=O)CSc1ncc2c(n1)-c1c(csc1SC)CC2	nt	nt	nt	7	102	101	nt	nt	nt
COc1ccc(NC(=O)C2CCC(C)(C(=O)O)C2(C)C)cc1 (stereo not drawn)	0	1	-1	-4	96	94	nt	nt	nt
Cc1cc(Nc2ncc(Cl)cc2Cl)n(-c2ccccc2)n1	1	12	55	1	139*	108	110	6	104
COc1cc(NC(=O)C/C(C)=N/NC(=O)Cc2ccc(Cl)cc2)c(OC)cc1Cl	1	9	10	34	107	117	nt	nt	nt
CC(C)COCC(CN(Cc1ccccc1)c1ccccc1)N1CCCC1 (stereo not drawn)	nt	2	48	-23	96	146*!	137	20	104
CCN(CC(O)CON=C1c2ccccc2-c2ccccc21)S(=O)(=O)c1ccc(C)cc1 (stereo not drawn)	1	2	22	0	141*	110	93	-5	100
Cc1cc(N2CCN(c3ccccc3)CC2)n2cc(-c3ccccc3)nc2n1	4	9	29	2	100	93	nt	nt	nt
Cn1c(=O)cc(N2CCOCC2)[nH]c1=O	-1	-1	8	-20	75	70*[inhibitor]	106	7	105
O=C(Nc1cc(-c2ccccc2)[nH]n1)c1ccccc1F	nt	nt	nt	-48	35*[inhibitor]	38*[inhibitor]	104	5	102
COc1ccc(C(=O)/C(C#N)=N/Nc2ccccc2[N+](=O)[O-])cc1	0	-1	-1	-2	101	101	nt	nt	nt
COc1ccc(C)cc1NC(=O)CNC(C)C(=O)Nc1cc(Cl)ccc1Cl (stereo not drawn)	1	1	-4	-7	100	94	nt	nt	nt
N=C1/C(=C\c2coc3ccccc3c2=O)C(=O)N=C2SC=CN12	nt	nt	nt	-1	105	106	nt	nt	nt
